Results reported in ChEMBL document CHEMBL1781995, “Acenaphtho[1,2-b]pyrrole-based selective fibroblast growth factor receptors 1 (FGFR1) inhibitors: design, synthesis, and biological activity” (J Med Chem, 2011).
The source made the active and inactive calls. The rule behind the calls is not given here.

Tests used:
WI-38 = test: Antiproliferative activity against human WI38 cells expressing FGFR after 72 hrs by SRB assay; assay type: cell-based; settings: WI-38, 72 h
Summary of the method: (§1)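 Cells seeded and grown 24 h, then exposed to increasing compound concentrations for 72 h without medium change. Fixed with cold 10% TCA 1 h at 4 °C, stained 15 min with 4 mg/mL SRB in 1% acetic acid, rinsed, dye dissolved in 10 mM Tris base, A515 read. Inhibition = (1 − A515treated/A515control)×100; IC50 by Logit method from at least three independent tests.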

BXPC-3 = test: Antiproliferative activity against human BxPC3 cells expressing FGFR after 72 hrs by SRB assay; assay type: functional, cell-based; settings: BXPC-3, 72 h; summary of the method: as §1
[1] = molecular target: T1, Fibroblast growth factor receptor 1 (Homo sapiens, UniProt P11362); test: Inhibition of FGFR1 using poly(Glu-Tyr)4:1 as substrate after 60 mins by ELISA
Target sequence in this assay (P11362 whole entry): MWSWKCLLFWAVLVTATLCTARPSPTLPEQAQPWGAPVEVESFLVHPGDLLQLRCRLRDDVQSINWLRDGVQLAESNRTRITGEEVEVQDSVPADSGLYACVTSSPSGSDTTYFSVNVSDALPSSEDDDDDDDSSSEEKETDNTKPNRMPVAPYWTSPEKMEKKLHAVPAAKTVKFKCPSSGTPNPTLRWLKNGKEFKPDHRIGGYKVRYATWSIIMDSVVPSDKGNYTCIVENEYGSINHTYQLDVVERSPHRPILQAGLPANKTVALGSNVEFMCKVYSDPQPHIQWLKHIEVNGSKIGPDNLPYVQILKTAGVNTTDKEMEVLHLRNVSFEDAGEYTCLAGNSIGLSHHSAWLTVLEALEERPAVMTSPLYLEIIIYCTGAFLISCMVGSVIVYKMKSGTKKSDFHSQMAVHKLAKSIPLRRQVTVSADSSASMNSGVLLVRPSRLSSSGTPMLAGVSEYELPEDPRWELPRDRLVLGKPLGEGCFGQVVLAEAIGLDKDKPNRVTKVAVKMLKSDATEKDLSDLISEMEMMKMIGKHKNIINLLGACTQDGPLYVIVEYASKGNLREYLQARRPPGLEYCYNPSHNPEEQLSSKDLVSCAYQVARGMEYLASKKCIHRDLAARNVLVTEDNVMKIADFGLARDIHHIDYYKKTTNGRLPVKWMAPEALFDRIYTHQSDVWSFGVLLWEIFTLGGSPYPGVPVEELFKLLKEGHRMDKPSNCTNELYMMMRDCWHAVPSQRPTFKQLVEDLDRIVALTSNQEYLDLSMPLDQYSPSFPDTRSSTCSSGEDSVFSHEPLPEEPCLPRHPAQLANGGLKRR

T-24 = test: Antiproliferative activity against human T24 cells expressing FGFR after 72 hrs by SRB assay; assay type: functional, cell-based; settings: T-24, 72 h; summary of the method: as §1
[2] = molecular target: Vascular endothelial growth factor receptor 1 (Homo sapiens, UniProt P17948); test: Inhibition of VEGFR1 using poly(Glu-Tyr)4:1 as substrate measured after 60 mins by ELISA
Summary of the method: (§2)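 Wells precoated with 20 μg/mL poly(Glu,Tyr)4:1. Detected with PY99 anti-phosphotyrosine, then HRP anti-mouse IgG and o-phenylenediamine/H2O2; stopped with H2SO4, A490. Duplicates per concentration; IC50 from inhibition curves, at least three independent tests.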

[3] = molecular target: Vascular endothelial growth factor receptor 2 (Homo sapiens, UniProt P35968); test: Inhibition of VEGFR2 expressed in Bac-to-Bac Baculovirus expression system using poly(Glu-Tyr)4:1 as substrate after 60 mins by ELISA; summary of the method: as §2
[4] = molecular target: Platelet-derived growth factor receptor beta (Homo sapiens, UniProt P09619); test: Inhibition of PDGFRbeta using poly(Glu-Tyr)4:1 as substrate after 60 mins by ELISA; summary of the method: as §2
[5] = molecular target: T1, Fibroblast growth factor receptor 1; test: Inhibition of FGFR1 in human BxPC3 cells assessed as reduction of Erk1/2 phosphorylation after 12 hrs by Western blot analysis; assay type: cell-based; settings: BXPC-3
Summary of the method: (§3)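 BxPC3 cells plated at 3 × 10^5 per well, serum-starved 24 h, then treated 12 h with compound (1.25, 2.5, 5, 10 μM). Whole-cell lysates run on 10% SDS-PAGE and immunoblotted for phospho-FGFR1 (Tyr653/654), phospho-Erk1/2 (T202/Y204), phospho-Akt and totals, with GAPDH loading control.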
Target sequence in this assay (P11362 22-822 limits assumed): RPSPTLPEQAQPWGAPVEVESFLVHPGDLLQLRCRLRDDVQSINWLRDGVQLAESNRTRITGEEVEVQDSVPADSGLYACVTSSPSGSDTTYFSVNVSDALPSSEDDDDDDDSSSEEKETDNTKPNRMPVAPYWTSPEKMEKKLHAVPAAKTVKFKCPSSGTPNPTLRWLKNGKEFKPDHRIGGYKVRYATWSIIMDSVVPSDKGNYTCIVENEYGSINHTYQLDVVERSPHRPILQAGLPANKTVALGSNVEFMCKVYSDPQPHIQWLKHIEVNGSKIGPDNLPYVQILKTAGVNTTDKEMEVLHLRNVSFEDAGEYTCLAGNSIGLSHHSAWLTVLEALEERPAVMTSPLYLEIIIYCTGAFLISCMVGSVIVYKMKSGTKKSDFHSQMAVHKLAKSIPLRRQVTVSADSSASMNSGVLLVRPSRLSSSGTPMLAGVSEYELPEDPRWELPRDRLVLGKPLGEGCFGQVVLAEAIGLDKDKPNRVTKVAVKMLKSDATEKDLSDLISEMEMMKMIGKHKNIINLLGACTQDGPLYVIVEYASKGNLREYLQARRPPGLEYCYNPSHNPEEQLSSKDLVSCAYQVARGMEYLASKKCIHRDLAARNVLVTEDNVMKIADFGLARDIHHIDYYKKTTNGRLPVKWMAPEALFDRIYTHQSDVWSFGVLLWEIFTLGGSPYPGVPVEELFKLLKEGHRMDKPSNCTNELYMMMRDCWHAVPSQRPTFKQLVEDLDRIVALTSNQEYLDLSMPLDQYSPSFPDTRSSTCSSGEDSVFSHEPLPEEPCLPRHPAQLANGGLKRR

[6] = molecular target: Platelet-derived growth factor receptor alpha (Homo sapiens, UniProt P16234); test: Inhibition of PDGFRalpha using poly(Glu-Tyr)4:1 as substrate after 60 mins by ELISA; summary of the method: as §2
[7] = molecular target: Mast/stem cell growth factor receptor Kit (Homo sapiens, UniProt P10721); test: Inhibition of c-kit expressed in Bac-to-Bac Baculovirus expression system using poly(Glu-Tyr)4:1 as substrate after 60 mins by ELISA; summary of the method: as §2
[8] = molecular target: Proto-oncogene tyrosine-protein kinase receptor Ret (Homo sapiens, UniProt P07949); test: Inhibition of RET expressed in Bac-to-Bac Baculovirus expression system using poly(Glu-Tyr)4:1 as substrate after 60 mins by ELISA; summary of the method: as §2
[9] = molecular target: Fibroblast growth factor receptor 3 (Homo sapiens, UniProt P22607); test: Inhibition of FGFR3 using poly(Glu-Tyr)4:1 as substrate after 60 mins by ELISA; summary of the method: as §2
[10] = molecular target: Tyrosine-protein kinase ABL1 (Homo sapiens, UniProt P00519); test: Inhibition of Abl using poly(Glu-Tyr)4:1 as substrate after 60 mins by ELISA; summary of the method: as §2
[11] = molecular target: T1, Fibroblast growth factor receptor 1; test: Inhibition of FGFR1 in human BxPC3 cells assessed as reduction of Erk1/2 phosphorylation at 10 uM after 12 hrs by Western blot analysis; assay type: cell-based; settings: BXPC-3; summary of the method: as §3
Target sequence in this assay (P11362 22-822 limits assumed): as above

[12] = molecular target: T1, Fibroblast growth factor receptor 1; test: Inhibition of FGFR1 in human BxPC3 cells assessed as reduction of Akt phosphorylation at 10 uM after 12 hrs by Western blot analysis; assay type: cell-based; settings: BXPC-3; summary of the method: as §3
Target sequence in this assay (P11362 22-822 limits assumed): as above

Ephrin type-B receptor 2 = molecular target: T2, Ephrin type-B receptor 2 (Homo sapiens, UniProt P29323); test: Inhibition of EphB2 expressed in Bac-to-Bac Baculovirus expression system using poly(Glu-Tyr)4:1 as substrate after 60 mins by ELISA; summary of the method: as §2
T2 sequence (P29323 whole entry): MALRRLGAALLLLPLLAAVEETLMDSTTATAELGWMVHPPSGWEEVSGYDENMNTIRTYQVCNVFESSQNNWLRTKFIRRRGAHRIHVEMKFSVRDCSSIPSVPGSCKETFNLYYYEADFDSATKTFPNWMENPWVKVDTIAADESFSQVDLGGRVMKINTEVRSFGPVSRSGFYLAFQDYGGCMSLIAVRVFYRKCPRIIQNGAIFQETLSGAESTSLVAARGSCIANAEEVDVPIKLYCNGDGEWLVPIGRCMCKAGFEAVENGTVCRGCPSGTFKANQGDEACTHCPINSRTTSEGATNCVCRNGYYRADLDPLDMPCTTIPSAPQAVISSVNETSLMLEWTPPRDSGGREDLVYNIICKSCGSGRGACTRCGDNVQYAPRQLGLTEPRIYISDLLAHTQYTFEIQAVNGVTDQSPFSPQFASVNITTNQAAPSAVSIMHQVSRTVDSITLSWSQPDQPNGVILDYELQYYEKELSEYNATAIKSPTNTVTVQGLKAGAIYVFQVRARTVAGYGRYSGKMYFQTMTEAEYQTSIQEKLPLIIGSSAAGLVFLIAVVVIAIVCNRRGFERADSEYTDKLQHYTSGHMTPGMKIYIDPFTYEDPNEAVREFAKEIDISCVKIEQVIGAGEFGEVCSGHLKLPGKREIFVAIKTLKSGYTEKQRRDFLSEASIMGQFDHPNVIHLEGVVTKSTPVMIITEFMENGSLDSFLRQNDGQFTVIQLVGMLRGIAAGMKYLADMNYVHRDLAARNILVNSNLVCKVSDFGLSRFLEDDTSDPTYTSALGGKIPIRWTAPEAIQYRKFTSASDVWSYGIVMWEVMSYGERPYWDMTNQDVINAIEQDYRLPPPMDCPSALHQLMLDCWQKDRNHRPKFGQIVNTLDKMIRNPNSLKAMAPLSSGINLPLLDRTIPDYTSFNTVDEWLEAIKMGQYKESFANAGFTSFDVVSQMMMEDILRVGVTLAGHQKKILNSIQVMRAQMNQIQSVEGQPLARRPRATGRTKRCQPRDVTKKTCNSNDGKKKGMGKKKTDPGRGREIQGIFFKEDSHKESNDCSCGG

[13] = molecular target: Insulin-like growth factor 1 receptor (Homo sapiens, UniProt P08069); test: Inhibition of IGF1R expressed in Bac-to-Bac Baculovirus expression system using poly(Glu-Tyr)4:1 as substrate after 60 mins by ELISA; summary of the method: as §2
[14] = molecular target: Fibroblast growth factor receptor 4 (Homo sapiens, UniProt P22455); test: Inhibition of FGFR4 using poly(Glu-Tyr)4:1 as substrate after 60 mins by ELISA; summary of the method: as §2
[15] = molecular target: Macrophage-stimulating protein receptor (Homo sapiens, UniProt Q04912); test: Inhibition of RON expressed in Bac-to-Bac Baculovirus expression system using poly(Glu-Tyr)4:1 as substrate after 60 mins by ELISA; summary of the method: as §2
Ephrin type-A receptor 2 = Ephrin type-A receptor 2 (Homo sapiens, UniProt P29317); test: Inhibition of EphA2 expressed in Bac-to-Bac Baculovirus expression system using poly(Glu-Tyr)4:1 as substrate after 60 mins by ELISA; summary of the method: as §2
[16] = molecular target: Fibroblast growth factor receptor 2 (Homo sapiens, UniProt P21802); test: Inhibition of FGFR2 using poly(Glu-Tyr)4:1 as substrate after 60 mins by ELISA; summary of the method: as §2
[17] = molecular target: Proto-oncogene tyrosine-protein kinase Src (Homo sapiens, UniProt P12931); test: Inhibition of c-Src expressed in Bac-to-Bac Baculovirus expression system using poly(Glu-Tyr)4:1 as substrate after 60 mins by ELISA; summary of the method: as §2
Calf thymus DNA = test: Binding affinity to calf thymus DNA at 20 uM by circular dichroism assay; assay type: nucleic-acid assay; settings: Bos taurus

Chain of Vascular endothelial growth factor receptor 1 (P17948 whole entry): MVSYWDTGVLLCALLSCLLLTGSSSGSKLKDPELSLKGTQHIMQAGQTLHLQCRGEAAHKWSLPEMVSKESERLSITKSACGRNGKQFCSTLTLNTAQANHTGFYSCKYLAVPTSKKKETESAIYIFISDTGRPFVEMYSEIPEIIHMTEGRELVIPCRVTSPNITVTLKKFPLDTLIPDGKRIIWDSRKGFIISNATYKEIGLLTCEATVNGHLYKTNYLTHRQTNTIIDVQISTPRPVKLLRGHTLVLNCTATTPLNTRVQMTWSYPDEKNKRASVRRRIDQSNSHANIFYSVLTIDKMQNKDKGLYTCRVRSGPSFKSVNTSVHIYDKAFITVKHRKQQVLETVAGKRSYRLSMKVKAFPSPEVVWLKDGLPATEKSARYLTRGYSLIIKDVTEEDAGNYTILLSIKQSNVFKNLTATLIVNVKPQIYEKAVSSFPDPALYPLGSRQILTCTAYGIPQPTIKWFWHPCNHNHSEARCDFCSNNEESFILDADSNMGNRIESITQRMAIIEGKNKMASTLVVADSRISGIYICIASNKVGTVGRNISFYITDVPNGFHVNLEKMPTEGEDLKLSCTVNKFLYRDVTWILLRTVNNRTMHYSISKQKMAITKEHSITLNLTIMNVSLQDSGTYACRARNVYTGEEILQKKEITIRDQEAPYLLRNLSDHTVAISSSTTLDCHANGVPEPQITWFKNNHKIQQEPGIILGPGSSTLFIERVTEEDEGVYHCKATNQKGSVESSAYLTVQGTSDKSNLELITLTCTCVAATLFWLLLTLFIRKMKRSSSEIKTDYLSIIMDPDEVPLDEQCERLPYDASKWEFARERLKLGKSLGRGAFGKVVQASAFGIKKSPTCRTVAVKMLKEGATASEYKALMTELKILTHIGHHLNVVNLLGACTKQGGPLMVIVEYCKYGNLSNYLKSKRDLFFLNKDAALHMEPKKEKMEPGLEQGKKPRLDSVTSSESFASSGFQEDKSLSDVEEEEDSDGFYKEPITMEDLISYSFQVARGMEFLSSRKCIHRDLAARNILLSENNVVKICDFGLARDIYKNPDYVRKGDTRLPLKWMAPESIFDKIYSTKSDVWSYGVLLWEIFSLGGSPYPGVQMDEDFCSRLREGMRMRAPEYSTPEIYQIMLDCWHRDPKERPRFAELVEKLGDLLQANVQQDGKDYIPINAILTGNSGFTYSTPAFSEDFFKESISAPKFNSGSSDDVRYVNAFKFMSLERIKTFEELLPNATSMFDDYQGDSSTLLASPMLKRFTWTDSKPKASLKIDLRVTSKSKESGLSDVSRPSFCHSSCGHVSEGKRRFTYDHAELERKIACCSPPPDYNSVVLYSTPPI
Chain of Proto-oncogene tyrosine-protein kinase receptor Ret (P07949 whole entry): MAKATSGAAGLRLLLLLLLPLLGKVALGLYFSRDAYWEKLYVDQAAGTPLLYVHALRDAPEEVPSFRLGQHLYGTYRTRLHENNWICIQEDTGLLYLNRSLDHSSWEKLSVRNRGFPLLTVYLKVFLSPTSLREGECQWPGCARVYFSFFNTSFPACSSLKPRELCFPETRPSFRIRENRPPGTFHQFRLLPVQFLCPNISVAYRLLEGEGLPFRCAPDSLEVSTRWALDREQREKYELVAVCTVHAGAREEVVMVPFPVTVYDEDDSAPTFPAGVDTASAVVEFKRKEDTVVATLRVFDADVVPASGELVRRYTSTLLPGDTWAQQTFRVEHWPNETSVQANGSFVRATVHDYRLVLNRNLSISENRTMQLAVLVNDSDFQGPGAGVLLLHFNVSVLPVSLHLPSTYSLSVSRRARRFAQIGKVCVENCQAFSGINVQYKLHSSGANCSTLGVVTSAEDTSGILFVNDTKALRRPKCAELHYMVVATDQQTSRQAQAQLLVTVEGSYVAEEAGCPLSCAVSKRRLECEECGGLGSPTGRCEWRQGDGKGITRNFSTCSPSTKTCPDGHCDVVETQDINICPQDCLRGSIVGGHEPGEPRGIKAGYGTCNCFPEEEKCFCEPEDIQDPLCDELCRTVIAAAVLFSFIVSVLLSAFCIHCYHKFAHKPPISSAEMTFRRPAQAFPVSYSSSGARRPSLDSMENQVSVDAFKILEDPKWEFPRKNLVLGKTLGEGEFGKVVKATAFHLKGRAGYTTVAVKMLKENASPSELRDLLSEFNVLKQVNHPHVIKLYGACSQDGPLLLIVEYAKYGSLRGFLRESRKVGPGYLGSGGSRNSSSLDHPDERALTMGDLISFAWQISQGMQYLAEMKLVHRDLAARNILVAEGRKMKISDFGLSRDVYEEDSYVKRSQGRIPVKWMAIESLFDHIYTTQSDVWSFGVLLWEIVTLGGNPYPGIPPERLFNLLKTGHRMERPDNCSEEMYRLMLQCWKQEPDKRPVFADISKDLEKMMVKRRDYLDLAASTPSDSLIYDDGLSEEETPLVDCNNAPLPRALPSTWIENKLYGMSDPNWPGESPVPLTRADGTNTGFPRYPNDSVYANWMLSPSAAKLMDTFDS
Chain of Fibroblast growth factor receptor 2 (P21802 whole entry): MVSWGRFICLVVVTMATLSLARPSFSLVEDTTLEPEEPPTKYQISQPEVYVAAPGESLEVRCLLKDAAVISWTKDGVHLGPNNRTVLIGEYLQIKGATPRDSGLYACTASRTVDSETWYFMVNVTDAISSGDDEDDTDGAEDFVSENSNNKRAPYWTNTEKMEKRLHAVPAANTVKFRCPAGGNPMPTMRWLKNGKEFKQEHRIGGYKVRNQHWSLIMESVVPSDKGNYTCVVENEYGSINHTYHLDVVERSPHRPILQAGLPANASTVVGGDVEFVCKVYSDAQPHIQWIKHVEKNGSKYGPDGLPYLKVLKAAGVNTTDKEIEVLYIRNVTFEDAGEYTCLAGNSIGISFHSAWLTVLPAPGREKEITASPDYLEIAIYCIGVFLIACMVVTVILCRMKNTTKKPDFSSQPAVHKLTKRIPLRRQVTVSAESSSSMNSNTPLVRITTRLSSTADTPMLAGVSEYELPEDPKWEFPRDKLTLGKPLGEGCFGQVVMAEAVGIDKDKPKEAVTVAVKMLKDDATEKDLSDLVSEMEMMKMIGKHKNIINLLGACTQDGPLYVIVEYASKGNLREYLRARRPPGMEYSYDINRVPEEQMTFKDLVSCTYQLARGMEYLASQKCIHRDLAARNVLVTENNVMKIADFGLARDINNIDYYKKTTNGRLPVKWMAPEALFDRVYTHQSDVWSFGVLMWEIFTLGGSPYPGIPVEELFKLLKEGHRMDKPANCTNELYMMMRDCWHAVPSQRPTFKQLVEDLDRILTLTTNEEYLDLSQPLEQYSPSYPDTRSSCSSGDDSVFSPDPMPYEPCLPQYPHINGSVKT

In the case of `CCCSc1ccc2c3c(cccc13)C1=NC(=O)C(C(=O)OCC(=O)OCC(F)(F)C(F)(F)F)=C12`, the IC50 (WI-38) is reported as 58.8 µM, the IC50 (BXPC-3) is reported as 54.1 µM and the IC50 [1] is reported as > 10 µM. The IC50 (T-24) was > 100 µM.
For `CCOC(=O)C1=C2C(=NC1=O)c1cccc3cccc2c13`, the IC50 [2] was 3.2 µM, the IC50 [3] was > 10 µM and the IC50 [4] was > 10 µM. The IC50 (WI-38) was 6.2 µM, the inhibition [5] was “Dose-dependent effect” and the IC50 [6] was > 10 µM. The IC50 [7] was > 10 µM, the IC50 [8] was > 10 µM and the IC50 [9] was 4.6 µM. For the same molecule, the IC50 [10] was > 10 µM, the inhibition [11] was “Active” and the IC50 (BXPC-3) was 4.7 µM. For the same molecule, the inhibition [12] was “inactive”, the IC50 (Ephrin type-B receptor 2) was > 10 µM and the IC50 [13] was > 10 µM. For the same molecule, the IC50 [14] was > 10 µM, the IC50 [1] was 0.074 µM and the IC50 [15] was > 10 µM. For the same molecule, the IC50 (Ephrin type-A receptor 2) was > 10 µM, the IC50 (T-24) was 2.9 µM and the IC50 [16] was > 10 µM. For the same molecule, the IC50 [17] was > 10 µM.
`N#CC1=C2C(=NC1=O)c1cccc3cccc2c13` gave an IC50 (WI-38) of 21.7 µM, an IC50 (BXPC-3) of 25 µM and an IC50 [1] of 4.5 µM. The IC50 (T-24) was 13.3 µM.
`C=CCOC(=O)C1=C2C(=NC1=O)c1cccc3cccc2c13` was tested, and the IC50 (WI-38) was 20.6 µM, the inhibition [5] was “Dose-dependent effect” and the IC50 (BXPC-3) was 4.8 µM. The inhibition [12] was “inactive”, the IC50 [1] was 0.019 µM and the IC50 (T-24) was 3.9 µM.
Work on `CCOC(=O)C1=C2C(=NC1=O)c1cccc3c(SCCc4cnccn4)ccc2c13` yielded an IC50 [1] of 2.1 µM.
For `C=CCOC(=O)C1=C2C(=NC1=O)c1cccc3c(SCCC)ccc2c13`, the IC50 (WI-38) was 33.2 µM, the Activity (Calf thymus DNA) was “Active” and the IC50 (BXPC-3) was 12.9 µM. The IC50 [1] was > 10 µM and the IC50 (T-24) was 13.1 µM.
For `C=CCSc1ccc2c3c(cccc13)C1=NC(=O)C(C#N)=C12`, the IC50 [1] was > 10 µM.
For `CCOC(=O)C1=C2C(=NC1=O)c1cccc3c(SC(C)C4(C)CSCO4)ccc2c13` (stereo not given), the IC50 [1] was > 10 µM.
In the case of `N#CC1=C2C(=NC1=O)c1cccc3c(SCCc4cnccn4)ccc2c13`, the IC50 [1] is reported as > 10 µM.
`CCOC(=O)C1=C2C(=NC1=O)c1cccc3c(SCCO)ccc2c13` was tested, and the IC50 [1] was 0.32 µM.
`N#CC1=C2C(=NC1=O)c1cccc3c(SCCN4CCSC4)ccc2c13` was tested, and the IC50 [1] was > 10 µM.
For `CCOC(=O)C1=C2C(=NC1=O)c1cccc3c(SCCN4CCSC4)ccc2c13`, the IC50 [1] was > 10 µM.
With `CCOC(=O)C1=C2C(=NC1=O)c1cccc3c(SC4CCOC4C)ccc2c13` (stereo not given) the IC50 [1] was > 10 µM.
`Cc1c[nH]c(/C=C2\C(=O)Nc3ccccc32)c1CCC(=O)O` showed an IC50 [1] of 0.334 µM.
